# The source made the active and inactive calls. The calls are words filed in the database; no cut-off is given here.
# What was measured:
# Human alphaherpesvirus 2 = experiment: Antiviral activity against Human simplex virus 2 G infected in HEL cells assessed as reduction in viral cytopathic effect; assay type: functional, organism-based; conditions: Human alphaherpesvirus 2, strain G
# Outline: (§1)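 Confluent cell monolayers were infected with 100 CCID50 of virus (1 CCID50 is the dose infecting 50% of cultures) with test compound at varying concentrations (100, 20, … μM). CPE was scored once it was complete in untreated infected controls.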
# Sindbis virus = experiment: Antiviral activity against Sindbis virus infected in African green monkey Vero cells assessed as reduction in viral cytopathic effect; assay type: functional, organism-based; outline: as §1
# Human betaherpesvirus 5 [1] = experiment: Antiviral activity against Human cytomegalovirus Davis infected in HEL cells assessed as reduction in viral cytopathic effect; assay type: functional, organism-based; conditions: Human betaherpesvirus 5, Davis; outline: as §1
# Influenza A virus H3N2 = experiment: Antiviral activity against Influenza A virus H3N2 infected in MDCK cells assessed as reduction in viral cytopathic effect; assay type: functional, organism-based
# Outline: (§2)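 Nearly confluent MDCK cultures were infected with 100 CCID50 of virus with compound at varying concentrations (100, 20, … μM). CPE was scored when complete in untreated infected controls.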
# [2] = Selectivity index, ratio of CC50 for HEL cells to EC50 for thymidine kinase deficient Varicella zoster virus 07/1 infected in HEL cells; assay type: toxicity, cell-based; conditions: human, read-out: Ratio CC50/EC50
# Outline: (§3)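 SI is CC50 divided by EC50. CC50 comes from the 3-day HEL Coulter-counter growth assay. EC50 comes from the VZV plaque-reduction assay (20 PFU inoculum).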
# [3] = Selectivity index, ratio of CC50 for HEL cells to EC50 for Varicella zoster virus Oka infected in HEL cells; assay type: toxicity, cell-based; conditions: human, read-out: Ratio CC50/EC50; outline: as §3
# Coxsackievirus B4 [4] = experiment: Antiviral activity against Human coxsackievirus B4 infected in human HeLa cells assessed as reduction in viral cytopathic effect; assay type: functional, organism-based; outline: as §1
# [5] = tested on: Human immunodeficiency virus 1; experiment: Antiviral activity against Human immunodeficiency virus 1 LAV1 infected in primary human PBM cells after 6 days by reverse transcriptase activity-based assay; assay type: functional, organism-based
# Human alphaherpesvirus 3 [6] = experiment: Antiviral activity against thymidine kinase deficient Varicella zoster virus 07/1 infected in HEL cells assessed as reduction in viral plaque formation; assay type: functional, organism-based; conditions: Human alphaherpesvirus 3, 07/1, HEL
# Outline: (§4)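 Confluent cultures were inoculated with 20 PFU of virus with compound at varying concentrations (100, 20, … μM). Plaques were counted once plaque formation was complete in untreated infected controls.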
# Human alphaherpesvirus 3 [7] = experiment: Antiviral activity against Varicella zoster virus Oka infected in HEL cells assessed as reduction in viral plaque formation; assay type: functional, organism-based; conditions: Human alphaherpesvirus 3, strain Oka vaccine; outline: as §4
# Human respirovirus 3 = experiment: Antiviral activity against Human parainfluenza virus 3 infected in African green monkey Vero cells assessed as reduction in viral cytopathic effect; assay type: functional, organism-based; outline: as §1
# [8] = tested on: Vesicular stomatitis virus; experiment: Antiviral activity against Vesicular stomatitis virus infected in human HeLa cells assessed as reduction in viral cytopathic effect; assay type: functional, organism-based; outline: as §1
# Influenza B virus = experiment: Antiviral activity against Influenza B virus infected in MDCK cells assessed as reduction in viral cytopathic effect; assay type: functional, organism-based; outline: as §2
# Influenza A virus = experiment: Antiviral activity against Influenza A virus (H1N1) infected in MDCK cells assessed as reduction in viral cytopathic effect; assay type: functional, organism-based; outline: as §2
# HEL = experiment: Cytostatic activity against HEL cells after 3 days by Coulter counting method; assay type: cell-based; conditions: human, 72 h
# Outline: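 HEL cells were seeded at 5 × 10^3 cells/well and grown for 24 h, then given medium with graded compound concentrations. After 3 days at 37 °C, cells were counted with a Coulter counter.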
# [9] = tested on: Respiratory syncytial virus; experiment: Antiviral activity against Respiratory syncytial virus infected in human HeLa cells assessed as reduction in viral cytopathic effect; assay type: functional, organism-based; outline: as §1
# [10] = Cytotoxicity against HEL cells assessed as alteration of cell morphology by microscopic method; assay type: cell-based; conditions: human
# Outline: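 MCC is the lowest compound concentration giving a microscopically visible alteration of cell morphology.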
# Vaccinia virus = experiment: Antiviral activity against Vaccinia virus infected in HEL cells assessed as reduction in viral cytopathic effect; assay type: functional, organism-based; conditions: Orthopoxvirus vaccinia; outline: as §1
# Human betaherpesvirus 5 [11] = experiment: Antiviral activity against Human cytomegalovirus AD169 infected in HEL cells assessed as reduction in viral cytopathic effect; assay type: functional, organism-based; conditions: Human betaherpesvirus 5, AD169, HEL; outline: as §1
# [12] = tested on: Mammalian orthoreovirus 1; experiment: Antiviral activity against Reovirus-1 infected in African green monkey Vero cells assessed as reduction in viral cytopathic effect; assay type: functional, organism-based; outline: as §1
# Coxsackievirus B4 [13] = experiment: Antiviral activity against Coxsackievirus B4 infected in African green monkey Vero cells assessed as reduction in viral cytopathic effect; assay type: functional, organism-based; outline: as §1
# Human alphaherpesvirus 1 [14] = experiment: Antiviral activity against Human simplex virus 1 KOS infected in HEL cells assessed as reduction in viral cytopathic effect; assay type: functional, organism-based; conditions: Human alphaherpesvirus 1, KOS; outline: as §1
# Human alphaherpesvirus 1 [15] = experiment: Antiviral activity against thymidine kinase deficient acyclovir-resistant Human simplex virus 1 KOS infected in HEL cells assessed as reduction in viral cytopathic effect; assay type: functional, organism-based; conditions: Human alphaherpesvirus 1, KOS; outline: as §1
Compound,EC50 (Human alphaherpesvirus 2) [µM],Activity (Sindbis virus),EC50 (Human betaherpesvirus 5 [1]) [µM],Activity (Influenza A virus H3N2),Activity (Coxsackievirus B4 [4]),Activity [5],EC50 (Human alphaherpesvirus 3 [6]) [µM],EC50 (Human alphaherpesvirus 3 [7]) [µM],Activity (Human respirovirus 3),Activity [8],Activity (Influenza B virus),Activity (Influenza A virus),CC50 (HEL) [µM],Activity [9],MCC [10] [µM],EC50 (Vaccinia virus) [µM],EC50 (Human betaherpesvirus 5 [11]) [µM],Activity [12],EC50 (Human alphaherpesvirus 1 [14]) [µM],EC50 (Human alphaherpesvirus 1 [15]) [µM],further results
Cc1cn(C/C=C/CP(=O)(OCOC(=O)C(C)(C)C)OCOC(=O)C(C)(C)C)c(=O)[nH]c1=O,6.5,inactive,> 41,inactive,inactive,inactive,0.43,1.91,inactive,inactive,inactive,inactive,36.4,inactive,≥ 100,30.7,> 41,inactive,,,selectivity ratio [2]: 85; selectivity ratio [3]: 19; Activity (Coxsackievirus B4 [13]): inactive
Nc1nc2c(ncn2COCCO)c(=O)[nH]1 [ACYCLOVIR],0.7,,,,,,,,,,,,> 440,,> 440,> 250,,,1.2,94,
Cc1cn(C/C=C/CP(=O)(OCOC(=O)C(C)C)OCOC(=O)C(C)C)c(=O)[nH]c1=O,6.1,inactive,83,inactive,inactive,inactive,0.45,1.26,inactive,inactive,inactive,inactive,36,inactive,> 200,> 200,102,inactive,4.2,2.8,selectivity ratio [2]: 80; selectivity ratio [3]: 29; Activity (Coxsackievirus B4 [13]): inactive
CCCCCCCCCCCCCCCOCCCOP(=O)(C/C=C/Cn1cc(C)c(=O)[nH]c1=O)OCOC(=O)OC(C)C (stereo not given),> 152,inactive,> 6,inactive,inactive,inactive,> 6,> 6,inactive,inactive,inactive,inactive,14.7,inactive,30,,> 6,inactive,> 152,> 152,Activity (Coxsackievirus B4 [13]): inactive
CCCCCCCCCCCCCCCOCCCOP(=O)(O)C/C=C/Cn1cc(C)c(=O)[nH]c1=O,> 37,inactive,13.5,inactive,inactive,inactive,20.5,19.4,inactive,inactive,inactive,inactive,76,inactive,184,> 37,> 39,inactive,> 37,> 37,Activity (Coxsackievirus B4 [13]): inactive
O=c1[nH]c(=O)n([C@H]2C[C@H](O)[C@@H](CO)O2)cc1/C=C/Br [BRIVUDINE],169,,,,,,≥ 93.8,,,,,,> 300,,> 300,10.8,,,0.081,420,selectivity ratio [2]: > 3; selectivity ratio [3]: > 21400
Nc1nc(O)c2ncn(COC(CO)CO)c2n1 [GANCICLOVIR],,,4.05,,,,,,,,,,> 350,,≥ 350,,5.63,,,,
Nc1ccn(C[C@@H](CO)OCP(=O)(O)O)c(=O)n1 [CIDOFOVIR],4.1,,,,,,,,,,,,> 300,,> 300,21.3,,,6.5,4.6,

# From ChEMBL document CHEMBL4196014, “Highly convergent synthesis and antiviral activity of (E)-but-2-enyl nucleoside phosphonoamidates” (Eur J Med Chem, 2018)
